Values after ≈ are worked out from the molar mass of the structure shown.
How the values were obtained:
Assay type in all cases: functional
Staphylococcus aureus [1] = experiment: Antibacterial activity against Staphylococcus aureus ATCC 25923 after 24 hrs by two fold dilution technique; settings: ATCC 25923, 24 h
How it was run: (§1)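 Broth dilution MIC. Nutrient broth held log two-fold serial dilutions of compound and was inoculated with about 5 × 10⁵ c.f.u./ml of actively dividing bacteria. Incubation was 24 h at 37 °C, with growth checked visually and spectrophotometrically. MIC is the lowest concentration arresting growth.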

Candida albicans [2] = experiment: Ratio of MFC to MIC for Candida albicans
How it was run: (§2)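 MFC: 0.1 ml from each MIC tube was spread on agar and colonies were counted after 48 h at 35 °C. MFC is the lowest concentration killing 99.9% of the inoculum. The MFC/MIC ratio was then calculated to classify activity as fungistatic or fungicidal.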

Aspergillus fumigatus [3] = experiment: Antifungal activity against Aspergillus fumigatus after 48 hrs by two fold dilution technique
How it was run: (§3)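 Broth MIC. Broth with log two-fold serial dilutions of compound was inoculated with about 1.6 × 10⁴–6 × 10⁴ c.f.u./ml of fungus and incubated 48 h at 35 °C. MIC is the lowest concentration arresting fungal growth.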

[4] = tested on: Trichophyton mentagrophytes; experiment: Ratio of MFC to MIC for Trichophyton mentagrophytes; how it was run: as §2
Klebsiella pneumoniae [5] = experiment: Antibacterial activity against Klebsiella pneumoniae after 24 hrs by two fold dilution technique; how it was run: as §1
Streptococcus pyogenes [6] = experiment: Antibacterial activity against Streptococcus pyogenes after 18 to 24 hrs
Escherichia coli [7] = experiment: Antibacterial activity against Escherichia coli ATCC 25922 after 24 hrs by two fold dilution technique; settings: ATCC 25922, 24 h; how it was run: as §1
[8] = tested on: Trichophyton mentagrophytes; experiment: Antifungal activity against Trichophyton mentagrophytes after 48 hrs by two fold dilution technique; how it was run: as §3
Escherichia coli [9] = experiment: Antibacterial activity against Escherichia coli ATCC 25922 after 24 hrs by disc diffusion method
How it was run: (§4)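 Agar disc diffusion. A standard inoculum of […] c.f.u./ml (0.5 McFarland) was spread evenly on agar. 6 mm Whatman no. 1 paper discs, dry-heat sterilized (140 °C, 1 h), were soaked in test compound and placed on nutrient agar. Plates were inverted and incubated 24 h at 37 °C. Read-out: diameter of the inhibition zone.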

Klebsiella pneumoniae [10] = experiment: Antibacterial activity against Klebsiella pneumoniae after 18 to 24 hrs
Pseudomonas aeruginosa [11] = experiment: Antibacterial activity against Pseudomonas aeruginosa ATCC 27853 after 24 hrs by disc diffusion method; how it was run: as §4
Aspergillus fumigatus [12] = experiment: Ratio of MFC to MIC for Aspergillus fumigatus; how it was run: as §2
Streptococcus pyogenes [13] = experiment: Antibacterial activity against Streptococcus pyogenes after 24 hrs by two fold dilution technique; how it was run: as §1
[14] = tested on: Trichophyton mentagrophytes; experiment: Antifungal activity against Trichophyton mentagrophytes after 48 hrs by disk diffusion method
How it was run: (§5)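 Agar well diffusion with compounds in DMSO. The dish was lawned with a saline spore suspension, excess decanted, and dried 1 h at 37 °C. Wells were punched. Read-out: inhibition zone in mm. Griseofulvin served as standard and DMSO as negative control.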

Escherichia coli [15] = experiment: Antibacterial activity against Escherichia coli ATCC 25922 after 18 to 24 hrs
Aspergillus fumigatus [16] = experiment: Antifungal activity against Aspergillus fumigatus after 48 hrs by disk diffusion method; how it was run: as §5
Candida albicans [17] = experiment: Antifungal activity against Candida albicans after 48 hrs by two fold dilution technique; how it was run: as §3
Klebsiella pneumoniae [18] = experiment: Antibacterial activity against Klebsiella pneumoniae after 24 hrs by disc diffusion method; how it was run: as §4
Streptococcus pyogenes [19] = experiment: Antibacterial activity against Streptococcus pyogenes after 24 hrs by disc diffusion method; how it was run: as §4
Candida albicans [20] = experiment: Antifungal activity against Candida albicans after 48 hrs by disk diffusion method; how it was run: as §5
Staphylococcus aureus [21] = experiment: Antibacterial activity against Staphylococcus aureus ATCC 25923 after 18 to 24 hrs
Talaromyces marneffei [22] = experiment: Antifungal activity against Penicillium marneffei after 48 hrs by disk diffusion method; how it was run: as §5
Talaromyces marneffei [23] = experiment: Antifungal activity against Penicillium marneffei after 48 hrs by two fold dilution technique; how it was run: as §3
Talaromyces marneffei [24] = experiment: Ratio of MFC to MIC for Penicillium marneffei; how it was run: as §2
Pseudomonas aeruginosa [25] = experiment: Antibacterial activity against Pseudomonas aeruginosa ATCC 27853 after 24 hrs by two fold dilution technique; settings: ATCC 27853, 24 h; how it was run: as §1
Staphylococcus aureus [26] = experiment: Antibacterial activity against Staphylococcus aureus ATCC 25923 after 24 hrs by disc diffusion method; how it was run: as §4
Pseudomonas aeruginosa [27] = experiment: Antibacterial activity against Pseudomonas aeruginosa ATCC 27853 after 18 to 24 hrs

MIC (Staphylococcus aureus [1]) [µg/mL] | MIC (Aspergillus fumigatus [3]) [µg/mL] | MIC (Klebsiella pneumoniae [5]) [µg/mL] | MIC (Escherichia coli [7]) [µg/mL] | MIC [8] [µg/mL] | MIC (Streptococcus pyogenes [13]) [µg/mL] | MIC (Candida albicans [17]) [µg/mL] | SMILES | Ratio (Candida albicans [2]) | MFC (Aspergillus fumigatus [3]) [µg/mL] | Ratio [4] | MBC (Streptococcus pyogenes [6]) [µg/mL] | MFC [8] [µg/mL] | diameter of the inhibition zone (DIZ) (Escherichia coli [9]) [mm] | MBC (Klebsiella pneumoniae [10]) [µg/mL] | diameter of the inhibition zone (DIZ) (Pseudomonas aeruginosa [11]) [mm] | Ratio (Aspergillus fumigatus [12]) | diameter of the inhibition zone (DIZ) [14] [mm] | MBC (Escherichia coli [15]) [µg/mL] | diameter of the inhibition zone (DIZ) (Aspergillus fumigatus [16]) [mm] | MFC (Candida albicans [17]) [µg/mL] | other results
12.5 (≈ 39.6 µM) | 25 (≈ 79.2 µM) | 25 (≈ 79.2 µM) | 25 (≈ 79.2 µM) | 25 (≈ 79.2 µM) | 25 (≈ 79.2 µM) | 25.5 (≈ 80.8 µM) | C=CCCCCCCCCc1nnc(Nc2ccccc2)s1 | 2 | 100 (≈ 317 µM) | 2 | 50 (≈ 158 µM) | 50 (≈ 158 µM) | 15.2 | 50 (≈ 158 µM) | 17.2 | 4 | 14.1 | 100 (≈ 317 µM) | 16.5 | 50 (≈ 158 µM) | diameter of the inhibition zone (DIZ) (Klebsiella pneumoniae [18]): 12.8 mm; diameter of the inhibition zone (DIZ) (Streptococcus pyogenes [19]): 13.5 mm; diameter of the inhibition zone (DIZ) (Candida albicans [20]): 19.5 mm; MBC (Staphylococcus aureus [21]): 25 µg/mL (≈ 79.2 µM); diameter of the inhibition zone (DIZ) (Talaromyces marneffei [22]): 10.2 mm; MFC (Talaromyces marneffei [23]): 100 µg/mL (≈ 317 µM); MIC (Talaromyces marneffei [23]): 25 µg/mL (≈ 79.2 µM); Ratio (Talaromyces marneffei [24]): 4; MIC (Pseudomonas aeruginosa [25]): 12.5 µg/mL (≈ 39.6 µM); diameter of the inhibition zone (DIZ) (Staphylococcus aureus [26]): 13.1 mm; MBC (Pseudomonas aeruginosa [27]): 25 µg/mL (≈ 79.2 µM)
6.25 (≈ 14.5 µM) | 25 (≈ 58.2 µM) | 6.25 (≈ 14.5 µM) | 6.25 (≈ 14.5 µM) | 25 (≈ 58.2 µM) | 6.25 (≈ 14.5 µM) | 25 (≈ 58.2 µM) | CCCCC/C=C\CCC(O)CCCCCCCc1nnc(Nc2ccccc2)s1 (stereo not drawn) | 2 | 50 (≈ 116 µM) | 4 | 25 (≈ 58.2 µM) | 100 (≈ 233 µM) | 22.9 | 6.25 (≈ 14.5 µM) | 25.9 | 2 | 19 | 12.5 (≈ 29.1 µM) | 21.8 | 50 (≈ 116 µM) | diameter of the inhibition zone (DIZ) (Klebsiella pneumoniae [18]): 19.9 mm; diameter of the inhibition zone (DIZ) (Streptococcus pyogenes [19]): 21.1 mm; diameter of the inhibition zone (DIZ) (Candida albicans [20]): 24.9 mm; MBC (Staphylococcus aureus [21]): 12.5 µg/mL (≈ 29.1 µM); diameter of the inhibition zone (DIZ) (Talaromyces marneffei [22]): 15.2 mm; MFC (Talaromyces marneffei [23]): 100 µg/mL (≈ 233 µM); MIC (Talaromyces marneffei [23]): 25 µg/mL (≈ 58.2 µM); Ratio (Talaromyces marneffei [24]): 4; MIC (Pseudomonas aeruginosa [25]): 6.25 µg/mL (≈ 14.5 µM); diameter of the inhibition zone (DIZ) (Staphylococcus aureus [26]): 20.8 mm; MBC (Pseudomonas aeruginosa [27]): 25 µg/mL (≈ 58.2 µM)
12.5 (≈ 30.2 µM) | 6.25 (≈ 15.1 µM) | 25 (≈ 60.4 µM) | 25 (≈ 60.4 µM) | 6.25 (≈ 15.1 µM) | 12.5 (≈ 30.2 µM) | 6.25 (≈ 15.1 µM) | CCCCCCCC/C=C\CCCCCCCc1nnc(Nc2ccccc2)s1 | 2 | 25 (≈ 60.4 µM) | 2 | 100 (≈ 242 µM) | 12.5 (≈ 30.2 µM) | 14.8 | 50 (≈ 121 µM) | 16.3 | 4 | 20.3 | 50 (≈ 121 µM) | 23.8 | 12.5 (≈ 30.2 µM) | diameter of the inhibition zone (DIZ) (Klebsiella pneumoniae [18]): 12.1 mm; diameter of the inhibition zone (DIZ) (Streptococcus pyogenes [19]): 13.1 mm; diameter of the inhibition zone (DIZ) (Candida albicans [20]): 27.2 mm; MBC (Staphylococcus aureus [21]): 25 µg/mL (≈ 60.4 µM); diameter of the inhibition zone (DIZ) (Talaromyces marneffei [22]): 16.1 mm; MFC (Talaromyces marneffei [23]): 12.5 µg/mL (≈ 30.2 µM); MIC (Talaromyces marneffei [23]): 6.25 µg/mL (≈ 15.1 µM); Ratio (Talaromyces marneffei [24]): 2; MIC (Pseudomonas aeruginosa [25]): 12.5 µg/mL (≈ 30.2 µM); diameter of the inhibition zone (DIZ) (Staphylococcus aureus [26]): 12.9 mm; MBC (Pseudomonas aeruginosa [27]): 25 µg/mL (≈ 60.4 µM)

Source: ChEMBL document CHEMBL1155415, “Synthesis, characterization, and in vitro antimicrobial activities of 5-alkenyl/hydroxyalkenyl-2-phenylamine-1,3,4-oxadiazoles and thiadiazoles” (2010)
